Reference: ChEMBL document CHEMBL4837200, “Discovery of Orally Bioavailable Purine-Based Inhibitors of the Low-Molecular-Weight Protein Tyrosine Phosphatase” (J Med Chem, 2021)
pIC50: −log10 of the molar value. The source made the active and inactive calls. No cut-off for these calls is given here.

Experiments:
[1] = molecular target: T1, Low molecular weight phosphotyrosine protein phosphatase (Homo sapiens, UniProt P24666); assay: Inhibition of recombinant human LMPTP-A using OMFP or pNPP as substrate by fluorescence assay
T1 sequence (P24666 whole entry): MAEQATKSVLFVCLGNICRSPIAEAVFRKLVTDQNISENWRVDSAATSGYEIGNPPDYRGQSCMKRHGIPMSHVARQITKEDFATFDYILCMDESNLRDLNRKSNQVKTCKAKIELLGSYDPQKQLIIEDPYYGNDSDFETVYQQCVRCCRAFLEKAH
Outline: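 Recombinant human LMPTP-A in 50 mM Bis-Tris pH 6.0, 1 mM DTT, 0.01% Triton X-100, 37°C. With OMFP, fluorescence followed continuously (ex 485/em 525 nm). With pNPP, reaction stopped with 2 volumes 1 M NaOH and absorbance read at 405 nm. IC50 from inhibitor concentration vs % enzyme activity plots; n=4 unless otherwise noted.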

[2] = AUC in C57BL/6 mouse at 10 mg/kg, po measured upto 24 hrs by LC-MS/MS analysis; format: ADME, organism-based; parameters: route oral, dose 10 mg/kg, time <=24; conditions: in vivo
[3] = molecular target: T2, Low molecular weight phosphotyrosine protein phosphatase (Homo sapiens) (UniProt P24666); assay: Inhibition of LMPTP in human HepG2 cells assessed as increase in insulin-stimulated AKT Thr308 phosphorylation at 500 nM preincubated overnight followed by insulin stimulation for 5 mins by Western blotting analysis; format: cell-based
T2 sequence (whole entry): T1 sequence (P24666 whole entry)
Outline: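 HepG2 cells grown in EMEM with 10% FBS plus penicillin/streptomycin. Serum-starved (0.1% FBS) overnight with DMSO or 500 nM compound, then stimulated with 10 nM bovine insulin for 5 min at 37°C with compound still present. Lysates probed by Western blot for pAKT Thr308, normalized to total AKT or GAPDH. 8 independent experiments.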

[4] = Microsomal stability in human liver microsomes assessed as parent compound remaining measured after 1 hr; format: ADME, Microsome; conditions: read-out: Stabilty
[5] = Half life in C57BL/6 mouse at 10 mg/kg, po measured upto 24 hrs by LC-MS/MS analysis; format: ADME, organism-based; conditions: in vivo
[6] = Microsomal stability in mouse liver microsomes assessed as parent compound remaining measured after 1 hr; format: ADME, Microsome; conditions: read-out: Stabilty
[7] = Plasma protein binding in mouse; format: ADME, cell-free
[8] = Plasma protein binding in human; format: ADME, cell-free
Mus musculus [9] = assay: Reversal of high fat diet induced diabetes in B6 mouse assessed as increase in insulin-stimulated AKT Thr308 phosphorylation in liver at 30 mg/kg/day, po administered for 2 weeks by Western blotting analysis; format: functional, organism-based
Outline: (§1)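 Male C57BL/6 littermates fed 60 kcal% fat chow for 3 months from 1-2 months of age; DIO mice ≥35 g given HFD containing 0.03% w/w compound (about 30 mg/kg/day) or HFD alone for 2 weeks. HFD n=8; treated n=9.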

Mus musculus [10] = assay: Reversal of high fat diet induced diabetes in B6 mouse assessed as improved glucose tolerance at 30 mg/kg/day, po administered for 2 weeks followed by 13 hrs fasting and measured by IPGTT; format: functional, organism-based; outline: as §1
[11] = Volume of distribution in C57BL/6 mouse at 2 mg/kg, iv measured upto 24 hrs by LC-MS/MS analysis; format: ADME, organism-based; conditions: in vivo
Mus musculus [12] = assay: Reversal of high fat diet induced diabetes in B6 mouse assessed as decrease in fasting insulin levels at 30 mg/kg/day, po administered for 2 weeks by ELISA; format: functional, organism-based; outline: as §1
[13] = Oral bioavailability in C57BL/6 mouse at 10 mg/kg measured upto 24 hrs by LC-MS/MS analysis; format: ADME, organism-based; conditions: in vivo
Mus musculus [14] = assay: Reversal of high fat diet induced diabetes in B6 mouse assessed as increase in insulin-stimulated IR tyrosine phosphorylation in liver at 30 mg/kg/day, po administered for 2 weeks by ELISA; format: functional, organism-based; outline: as §1
[15] = Cmax in C57BL/6 mouse at 10 mg/kg, po measured upto 24 hrs by LC-MS/MS analysis; format: ADME, organism-based; parameters: route oral, dose 10 mg/kg, time <=24; conditions: in vivo
[16] = molecular target: T2, Low molecular weight phosphotyrosine protein phosphatase (Homo sapiens); assay: Uncompetitive inhibition of recombinant human LMPTP-A using OMFP as substrate by Lineweaver-Burk plot analysis
Outline: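 Recombinant human LMPTP-A at 20 nM acting on increasing OMFP concentrations with increasing inhibitor concentrations. Buffer was 50 mM Bis-Tris pH 6.0, 1 mM DTT, 0.01% Triton X-100 at 37°C. Fluorescence read continuously (ex 485/em 525 nm). Rates fitted to Michaelis-Menten and mixed-model inhibition equations and shown as Lineweaver-Burk plots. 3 independent experiments in triplicate.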

Nc1ncn(Cc2c(Cl)cncc2Cl)c2ncnc1-2
pIC50 [1]: 7.08 | AUC [2]: 9501 ng·h/mL | inhibition [3]: Active | remaining at 1 h [4]: > 90% | t1/2 [5]: 0.71 h | remaining at 1 h [6]: > 90% | PPB [7]: 89% | PPB [8]: 88% | Activity (Mus musculus [9]): Active | Activity (Mus musculus [10]): Active | Vd [11]: 0.81 L/kg | Activity (Mus musculus [12]): Active | F [13]: 100% | Activity (Mus musculus [14]): Active | Cmax [15]: 8220 ng/mL

N#Cc1ccccc1-c1nc2c(N)ncn(Cc3c(Cl)cccc3Cl)c-2n1
pIC50 [1]: 6.61

Nc1ncn(Cc2c(Cl)cccc2Cl)c2nc(-c3cccc(F)c3)nc1-2
pIC50 [1]: 6.62

Nc1ncn(Cc2c(Cl)cccc2Cl)c2nc(-c3ccccc3F)nc1-2
pIC50 [1]: 6.83

Nc1ncn(Cc2c(Cl)cccc2Cl)c2nc(Cl)nc1-2
pIC50 [1]: 4.56

Nc1ncn(Cc2c(Cl)cccc2Cl)c2nc(-c3ccc(F)cc3)nc1-2
pIC50 [1]: 6.93

Cc1ccc(-c2nc3c(N)ncn(Cc4c(Cl)cccc4Cl)c-3n2)cc1
pIC50 [1]: 6.92

Nc1ncn(Cc2ccc(Cl)cc2Cl)c2ncnc1-2
pIC50 [1]: 5.99

Nc1ncn(Cc2ccc(Cl)cc2)c2ncnc1-2
pIC50 [1]: 4.71

Cc1cccc(C)c1Cn1cnc(N)c2ncnc1-2
pIC50 [1]: 5.46

Nc1ncn(Cc2c(Cl)cccc2Cl)c2nc(-c3ccccc3)nc1-2
pIC50 [1]: 6.98

Cc1cccc(-c2nc3c(N)ncn(Cc4c(Cl)cccc4Cl)c-3n2)c1
pIC50 [1]: 7.06

Cc1ccccc1-c1nc2c(N)ncn(Cc3c(Cl)cncc3Cl)c-2n1
pIC50 [1]: 8.22 | AUC [2]: 38 ng·h/mL | t1/2 [5]: 1.55 h | Vd [11]: 4.04 L/kg | F [13]: 3% | Cmax [15]: 17 ng/mL

COc1ccccc1-c1nc2c(N)ncn(Cc3c(Cl)cccc3Cl)c-2n1
pIC50 [1]: 6.97

Nc1ncn(Cc2ccccc2)c2ncnc1-2 [3-BENZYLADENINE]
pIC50 [1]: 4.87

Nc1ncn(Cc2c(Cl)cccc2Cl)c2nc(-c3ccc(Cl)cc3)nc1-2
pIC50 [1]: 6.54

Nc1ncn(Cc2c(Cl)cccc2Cl)c2ncnc1-2
pIC50 [1]: 6.62 | AUC [2]: 18544 ng·h/mL | t1/2 [5]: 4.71 h | Vd [11]: 3.01 L/kg | F [13]: 66% | Cmax [15]: 5018 ng/mL

Cc1nc2c(N)ncn(Cc3c(Cl)cccc3Cl)c-2n1
pIC50 [1]: 6.51

Nc1ncn(Cc2cccc(Cl)c2)c2ncnc1-2
pIC50 [1]: 4.73

Nc1ncn(Cc2c(Cl)cccc2Cl)c2nc(-c3ccccc3Cl)nc1-2
pIC50 [1]: 6.77

Cc1ccccc1-c1nc2c(N)ncn(Cc3c(Cl)cccc3Cl)c-2n1
pIC50 [1]: 7.70 | AUC [2]: 312 ng·h/mL | t1/2 [5]: 1.35 h | Vd [11]: 2.75 L/kg | F [13]: 19% | inhibition [16]: Active | Cmax [15]: 134 ng/mL

Nc1ncn(Cc2ccccc2Cl)c2ncnc1-2
pIC50 [1]: 5.71

Nc1ncn(Cc2c(Cl)cccc2Cl)c2nc(Br)nc1-2
pIC50 [1]: 4.75

Nc1ncn(Cc2c(Cl)cccc2Cl)c2nc(-c3cccc(Cl)c3)nc1-2
pIC50 [1]: 6.42
